Entries after “also recorded” stand apart in the source; their conditions may differ.
Columns and labels:
[1] = target: T1, catalytic domain of human PARP10 (Homo sapiens, UniProt Q53GL7); assay: PARP10 auto-ADP-ribosylation; assay type: biochemical; details: compound 100 μM; 300 μM NAD+; pan-ADPr binding reagent immunoblot
T1 sequence (Q53GL7 806-1025 limits assumed): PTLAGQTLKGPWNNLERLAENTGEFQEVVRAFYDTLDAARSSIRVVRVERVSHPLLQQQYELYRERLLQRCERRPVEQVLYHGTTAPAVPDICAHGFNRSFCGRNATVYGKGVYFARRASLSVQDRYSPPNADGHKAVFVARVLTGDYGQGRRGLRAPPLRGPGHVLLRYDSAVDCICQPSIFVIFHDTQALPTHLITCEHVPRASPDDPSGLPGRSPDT

full-length human PARP2 = full-length human PARP2 (Homo sapiens, UniProt Q9UGN5); assay: PARP2 auto-poly-ADP-ribosylation, immunoblot with anti-PAR antibody; assay type: biochemical; details: compound 100 μM, 300 μM NAD+
Method in brief: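 Full-length human enzyme was recombinantly expressed in and purified from bacteria. Auto-PARylation was run in the absence and presence of test compound at 100 μM. Immunoblots were probed with anti-PAR antibody and band signal was quantified.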

[2] = target: catalytic domain of human PARP5a (Homo sapiens, UniProt O95271); assay: PARP5a auto-ADP-ribosylation, immunoblot with pan-ADPr binding reagent; assay type: biochemical; details: compound 100 μM, 300 μM NAD+
[3] = system: HAP1 wild-type cell lysates; assay: Protein ADP-ribosylation in HAP1 wild-type cell lysates, immunoblot; assay type: biochemical, human; details: compound 100 μM; 600 μM NAD+; olaparib 100 μM as control
[4] = system: HAP1/PARP1-knockout cell lysates; assay: Protein ADP-ribosylation in HAP1/PARP1-KO cell lysates, immunoblot; assay type: biochemical, human; details: compound 100 μM; 600 μM NAD+; olaparib 100 μM as control
HeLa cells = assay: Cellular ADP-ribosylation in H2O2-stimulated HeLa cells; assay type: cell-based, human; details: H2O2 1 mM, inhibitor 100 μM, 20 minutes
Method in brief: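 HeLa cells were stimulated with H2O2 and treated without or with test compound at 100 μM. Cellular ADP-ribosylation was imaged by confocal microscopy using an AF1521 macrodomain-based pan-ADPr binding reagent. Lysates were immunoblotted with the same pan-ADPr reagent, with anti-GAPDH as loading control. Densitometry was normalized to loading controls, and significance was reported as p < 0.05 and p < 0.01.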

full-length human PARP2, sequence (Q9UGN5 whole entry): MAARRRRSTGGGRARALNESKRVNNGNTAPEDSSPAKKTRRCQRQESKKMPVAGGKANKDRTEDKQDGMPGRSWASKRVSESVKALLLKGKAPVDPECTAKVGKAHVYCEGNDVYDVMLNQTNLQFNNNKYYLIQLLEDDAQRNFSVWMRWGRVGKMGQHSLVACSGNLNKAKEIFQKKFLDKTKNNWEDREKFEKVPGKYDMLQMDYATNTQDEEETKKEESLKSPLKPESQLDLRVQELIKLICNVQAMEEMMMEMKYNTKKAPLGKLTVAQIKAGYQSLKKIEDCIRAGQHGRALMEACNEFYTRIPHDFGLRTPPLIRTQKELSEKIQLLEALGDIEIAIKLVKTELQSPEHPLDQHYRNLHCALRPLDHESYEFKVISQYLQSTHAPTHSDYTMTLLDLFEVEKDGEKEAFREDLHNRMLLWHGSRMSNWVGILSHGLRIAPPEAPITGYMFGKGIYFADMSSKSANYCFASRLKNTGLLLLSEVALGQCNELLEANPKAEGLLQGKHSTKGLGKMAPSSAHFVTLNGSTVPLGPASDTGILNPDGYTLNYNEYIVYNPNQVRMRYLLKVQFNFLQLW
catalytic domain of human PARP5a, sequence (O95271 1112-1317): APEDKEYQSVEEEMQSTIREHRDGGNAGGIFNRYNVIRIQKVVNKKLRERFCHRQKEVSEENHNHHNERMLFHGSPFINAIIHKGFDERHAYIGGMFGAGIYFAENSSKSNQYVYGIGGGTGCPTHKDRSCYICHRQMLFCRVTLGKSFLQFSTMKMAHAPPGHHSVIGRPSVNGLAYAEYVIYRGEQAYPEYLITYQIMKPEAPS

| inhibition of PARP2-catalyzed auto-modification (PARylation) (full-length human PARP2) | Structure (SMILES) | effect on cellular ADP-ribosylation triggered by H2O2 (HeLa cells) | further results |
| --- | --- | --- | --- |
| reduced inhibition activities | CC(=O)c1cccc([C@@H](C)Oc2ccccc2C(N)=O)c1 [compound 4] |  |  |
| reduced inhibition activities | CC(=O)c1cccc([C@H](C)Oc2ccccc2C(N)=O)c1 [compound 5] |  |  |
|  | CC(=O)c1cccc(CCOc2ccccc2C(N)=O)c1 [compound 7] | no significant impact |  |
|  | CC(=O)c1cccc(CCOc2ccc(F)cc2C(N)=O)c1 [compound 8] | no significant impact |  |
| reduced inhibition activities | CC(=O)c1cccc(CCCOc2ccccc2C(N)=O)c1 [compound 9] |  |  |
|  | O=C(c1cc(Cc2n[nH]c(=O)c3ccccc23)ccc1F)N1CCN(C(=O)C2CC2)CC1 [olaparib, reference compound] | largely suppressed |  |

| Structure (SMILES) | inhibition of PARP2-catalyzed auto-modification (PARylation) (full-length human PARP2) | effect on cellular ADP-ribosylation triggered by H2O2 (HeLa cells) | further results |
| --- | --- | --- | --- |
| CC(=O)c1cccc(COc2ccccc2C(N)=O)c1 [compound 3] | functions as an inhibitor for PARP2; also recorded: significantly inhibit |  | inhibition of PARP10-catalyzed auto-ADP-ribosylation [1]: significantly decreased levels of ADP-ribosylation; inhibition of PARP5a-catalyzed auto-ADP-ribosylation [2]: significantly decreased levels of ADP-ribosylation; inhibition of protein ADP-ribosylation in HAP1-WT cell lysates [3]: significantly higher than those of olaparib-treated ones; inhibition of protein ADP-ribosylation in HAP1/PARP1-KO cell lysates [4]: no significant differences to those of olaparib-treated ones and non-modified controls |

Reference: publication PMC11571001 (ACS Medicinal Chemistry Letters, 2024)
